Published values collected from several papers.
Target: SRSF protein kinase 1 (SRPK1, Homo sapiens, UniProt Q96SB4)

| SMILES | test | setting | remaining binding [%] |
| --- | --- | --- | --- |
| Nc1cnc(N2CCc3cc(S(=O)(=O)Nc4c(F)cc(Cl)cc4F)cc(N4CCCC4=O)c32)nc1 | cell-free assay, competition with immobilised ligand | 1 µM | 81 |
| CN(C)c1nccc(-c2cnc3ncccn23)n1 | binding | 1 µM | 82 |
| Nc1ncc2c(n1)-c1c([nH]c3ccc(C#CC4CC4)cc13)CCCC2 | binding, competition with immobilised ligand | 1 µM | 87 |
| COc1ccnn2ncc(-c3ccnc(N(C)C)n3)c12 | binding | 1 µM | 85 |
| Cc1cnc(Nc2ccc(C(=O)N3CCC(N4CCCC4)CC3)cc2)nc1-c1cc2ccccc2s1 | binding, competition with immobilised ligand | 1 µM | 100 |
| F[C@@H]1CCN(c2nccc(-c3cnn4ncccc34)n2)C1 | binding | 1 µM | 100 |
| CN(C)C(=O)Cn1cc(-c2nc([C@@](C)(c3ccc(-c4cnc(N)nc4)cc3)C3CC3)no2)cn1 | cell-free assay, competition with immobilised ligand | 1 µM | 100 |
| N[C@H]1CCN(c2nccc(-c3cnn4ncccc34)n2)C1 | binding | 1 µM | 84 |
| CCOCCn1cc(C(=O)Nc2ccc(-n3nc(-c4cccnc4)cc3C(F)(F)F)cn2)ccc1=O | cell-free assay, competition with immobilised ligand | 1 µM | 98 |
| CNC(=O)[C@@H]1CC[C@@H](n2c(-c3ccc4cnccc4c3)nc3ccc(C(=O)NCc4cccc(C(N)=O)c4)cc32)C1 | binding, competition with immobilised ligand | 1 µM | 79 |
| CN(C)C(=O)Cn1cc(-c2nc(C3(c4ccc(-c5cnc(N)nc5)cc4)CC3)no2)cn1 | cell-free assay, competition with immobilised ligand | 1 µM | 93 |
| COc1ncc2cc3ccccc3nc2c1C#N | cell-free assay, competition with immobilised ligand | 5 µM | 96 |
| CN(CCCC(F)(F)F)c1nccc(-c2cnn3ncccc23)n1 | binding | 1 µM | 100 |
| O=C(NCCCN1CCOCC1)c1ccc(Nc2nccc(-c3cc4ccccc4s3)n2)cc1 | binding, competition with immobilised ligand | 1 µM | 100 |
| O=C(NCC1CCOCC1)c1n[nH]cc1NC(=O)c1c(F)cccc1F | binding, competition with immobilised ligand | 1 µM | 68 |
| COCCOc1nc(-c2ccc(Cl)nc2)nc2c1CN(C(=O)c1ncn3ccccc13)CC2 | cell-free assay, competition with immobilised ligand | 0.1 µM | 86 |
| COc1cnc(Nc2cccc(S(N)(=O)=O)c2)nc1N1CCN(c2ccccc2)C(=O)C1 | binding, competition with immobilised ligand | 1 µM | 100 |
| O=C(O)c1cc(-c2ccc(C3CCNCC3)cc2)c2ccc(-c3ccc(C(F)(F)F)cc3)cc2c1 | cell-free assay, competition with immobilised ligand | 1 µM | 86 |
| Cc1cnn2ncc(-c3ccnc(N(C)C)n3)c2c1 | binding | 1 µM | 100 |
| O=C(NCCCN1CCOCC1)c1ccc(Nc2ncc(Cl)c(-c3ccc(Cl)s3)n2)cc1 | binding, competition with immobilised ligand | 1 µM | 97 |
| c1cncc(-c2cccc(Nc3nccc(NC4CCCCC4)n3)c2)c1 | binding, competition with immobilised ligand | 10 µM | 30 |
